Measured values taken from ChEMBL document CHEMBL1130198, “Inhibition of tubulin polymerization by 5,6-dihydroindolo[2,1-alpha]isoquinoline derivatives” (J Med Chem, 1997).

Assays:
Tubulin [1] = biological target: T1, Tubulin (Bos taurus, UniProt Q6B856+Q862L2+Q862F3); assay: Inhibition of tubulin polymerization using isolated calf brain; type: functional
Outline: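 Twice-cycled, MAP-containing calf brain microtubules depolymerized in PEMG buffer (0.8 M glutamate, pH 6.6-6.7) at 0 °C; compound in DMSO, preincubated 15 min at 37 °C, chilled, GTP added; turbidity at 350 nm over 20 min after shift from 2 to 37 °C.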

Tubulin (Bos taurus) = Tubulin (Bos taurus) (UniProt Q6B856+Q862L2+Q862F3); assay: Inhibition of colchicine binding to tubulin; type: functional; details: concentration not given here
Outline: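 Calf brain tubulin (prepared as for polymerization) diluted 1:10 in ice-cold PEM buffer (PIPES, EGTA, MgSO4, pH 6.6-6.7); 1 µM [3H]colchicine with 10 µM inhibitor, DMSO vehicle, 30 min at 37 °C; GTP added on ice, filtered through DEAE-cellulose, washed; tubulin-bound radioactivity by scintillation counting, tubulin-free mixtures as background. Mean of two independent experiments.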

MCF7 = assay: Inhibition of estrogen receptor positive MCF-7 human breast cancer cell proliferation; type: functional, cell-based
Outline: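 MCF-7 cells in EMEM with 10% FCS; treatment medium contains dextran-charcoal-treated FCS; exposure ca. 8 days; glutaraldehyde fixation, crystal violet staining, optical density read at 578 nm.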

MDA-MB-231 [2] = assay: Inhibition of the growth of MDA-MB 231 human breast cancer cells; type: functional, cell-based
Tubulin [3] = biological target: T1, Tubulin; assay: Inhibition of tubulin polymerization using isolated calf brain at 37 degrees C; type: functional
[4] = biological target: Tubulin alpha chain (Bos taurus) (UniProt P81947); assay: Inhibition of colchicine binding to tubulin; details: concentration not given here
Chain of Tubulin alpha chain (Bos taurus) (P81947 whole entry, looked up): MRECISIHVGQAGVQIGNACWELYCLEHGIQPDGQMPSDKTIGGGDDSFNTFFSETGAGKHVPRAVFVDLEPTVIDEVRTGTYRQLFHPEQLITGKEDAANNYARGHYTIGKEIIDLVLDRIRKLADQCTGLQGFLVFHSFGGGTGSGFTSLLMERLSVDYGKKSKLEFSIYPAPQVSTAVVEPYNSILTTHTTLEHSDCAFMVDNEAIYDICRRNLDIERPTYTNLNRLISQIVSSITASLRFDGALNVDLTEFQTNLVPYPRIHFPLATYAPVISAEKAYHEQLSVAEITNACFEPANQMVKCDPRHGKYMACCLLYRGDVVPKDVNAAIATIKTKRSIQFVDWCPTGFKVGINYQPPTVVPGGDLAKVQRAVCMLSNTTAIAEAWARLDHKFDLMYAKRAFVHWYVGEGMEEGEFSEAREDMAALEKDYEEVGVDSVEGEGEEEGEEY

MDA-MB-231 [5] = assay: Inhibition of estrogen receptor negative MDA-MB 231 breast cancer cell proliferation at 10 uM; type: functional, cell-based; details: Homo sapiens
Outline: (§1)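 MDA-MB 231 cells grown in McCoy-5a with L-glutamine, gentamycin, NaHCO3 and 5% FCS, 5% CO2, 37 °C. Cells were seeded in 96-well plates and grown 2–3 days, then given medium containing compound; controls had 0.1% DMF. After about 4 days, cells were fixed with 1% glutaric dialdehyde, stained with 0.02% crystal violet, extracted with 70% EtOH, and OD578 was read against initial density.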

MDA-MB-231 [6] = assay: Inhibition of estrogen receptor negative MDA-MB 231 breast cancer cell proliferation at 1 uM; type: functional, cell-based; details: Homo sapiens; outline: as §1
Tubulin [7] = biological target: T1, Tubulin; assay: Inhibition of tubulin polymerization using isolated calf brain at 26 degrees C; type: functional
MDA-MB-231 [8] = assay: Inhibition of estrogen receptor negative MDA-MB 231 breast cancer cell proliferation; type: functional, cell-based; details: Homo sapiens
Outline: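 MDA-MB 231 cells (hormone-independent) in McCoy-5a with 5% FCS, grown 2–3 days in 96-well plates at 37 °C, 5% CO2, then medium with test compound (DMF stock; 0.1% DMF controls) for about 4 days; glutaraldehyde fixation, 0.02% crystal violet staining, ethanol extraction, OD 578 nm versus initial density. IC50 from two independent experiments.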

Compound | IC50 (MCF7) [µM] | IC50 (MDA-MB-231 [2]) [µM] | further results
CCCC1Cc2cc(O)ccc2-c2c(C=O)c3ccc(O)cc3n21 (single isomer, unassigned; (+)) [listing 1 of 2 here] |  |  | IC50 (Tubulin [1]): 11 µM
CCCCC1Cc2cc(O)ccc2-c2c(C=O)c3ccc(O)cc3n21 (single isomer, unassigned; (-)) [listing 1 of 2 here] |  |  | inhibition (Tubulin (Bos taurus)): 22%
CCCCC1Cc2cc(O)ccc2-c2c(C=O)c3ccc(O)cc3n21 (stereo in doubt; (+)-6c) [listing 1 of 2 here] |  |  | IC50 (Tubulin [1]): 3.1 µM
CCCCC1Cc2cc(OC)ccc2-c2c(C=O)c3ccc(OC)cc3n21 (stereo unspecified) |  | 8.7 | 
CCCCC1Cc2cc(O)ccc2-c2c(C#N)c3cc(O)c(O)cc3n21 (stereo unspecified) | 2.7 | 3.4 | IC50 (Tubulin [3]): 25 µM; inhibition [4]: 54%
CCCCC1Cc2cc(OC)ccc2-c2c(CNC)c3ccc(OC)cc3n21 (stereo unspecified) |  | 2.1 | 
CCCCC1Cc2cc(O)ccc2-c2c(C=O)c3ccc(O)cc3n21 (single isomer, unassigned; (-)) [listing 2 of 2 here] |  |  | IC50 (Tubulin [1]): > 60 µM
CCCCC1Cc2cc(OC)ccc2-c2cc3cc(OC)c(OC)cc3n21 (stereo unspecified) |  | > 10 | 
CCCC1Cc2cc(O)ccc2-c2c(C=O)c3ccc(O)cc3n21 (single isomer, unassigned; (-)) [listing 1 of 2 here] |  |  | inhibition (Tubulin (Bos taurus)): 27%
CCCCC1Cc2cc(O)ccc2-c2c(C=O)c3ccc(O)cc3n21 (stereo in doubt; (+)-6c) [listing 2 of 2 here] |  |  | inhibition (Tubulin (Bos taurus)): 69%
COc1cc2c(c(OC)c1OC)-c1ccc(OC)c(=O)cc1[C@@H](NC(C)=O)CC2 [COLCHICINE] |  | 0.03 | 
CCCCC1Cc2cc(OC)ccc2-c2c(/C=N/C)c3ccc(OC)cc3n21 (stereo unspecified) |  | 7.8 | 
CCCCC1Cc2cc(O)ccc2-c2c(C=O)c3cc(O)c(O)cc3n21 (stereo unspecified) | > 10 | 3.2 | IC50 (Tubulin [3]): 19 µM
CCCCC1Cc2cc(O)ccc2-c2c(/C=N/Cc3ccccc3)c3ccc(O)cc3n21 (stereo unspecified) | 0.26 | 2.1 | 
COc1cc([C@@H]2c3cc4c(cc3[C@H](O)[C@H]3COC(=O)[C@H]23)OCO4)cc(OC)c1OC [PODOFILOX] |  | 0.026 | 
CCCC1Cc2cc(O)ccc2-c2c(C=O)c3ccc(O)cc3n21 (single isomer, unassigned; (+)) [listing 2 of 2 here] |  |  | inhibition (Tubulin (Bos taurus)): 53%
CCCC1Cc2cc(O)ccc2-c2c(C=O)c3ccc(O)cc3n21 (single isomer, unassigned; (-)) [listing 2 of 2 here] |  |  | IC50 (Tubulin [1]): > 70 µM
COc1cc2c(cc1O)CC[C@@H]1[C@@H]2CC[C@]2(C)[C@@H](O)CC[C@@H]12 [2-METHOXYESTRADIOL] |  |  | IC50 (MDA-MB-231 [5]): 5 µM; IC50 (MDA-MB-231 [6]): 0.25 µM; IC50 (Tubulin [1]): 60 µM; IC50 (Tubulin [7]): 12 µM; inhibition [4]: 44%
CCCC1Cc2cc(OC)ccc2-c2c(C=O)c3ccc(OC)cc3n21 (stereo unspecified) |  | > 10 | 

Continued, in another order:

IC50 (MCF7) [µM] | IC50 (MDA-MB-231 [2]) [µM] | Compound | further results
0.22 | 1.4 | CCCCC1Cc2cc(O)ccc2-c2c(C=O)c3ccc(O)cc3n21 (stereo unspecified) | 
2.5 | 2.2 | CCCCC1Cc2cc(O)ccc2-c2c(C(C)=O)c3ccc(O)cc3n21 (stereo unspecified) | 
 | > 10 | CCCCC1Cc2cc(OC)ccc2-c2c(C(C)=O)c3ccc(OC)cc3n21 (stereo unspecified) | 
 | 2.7 | CCCCC1Cc2cc(OC)ccc2-c2c(C#N)c3cc(OC)c(OC)cc3n21 (stereo unspecified) | 
> 10 | > 10 | CCCCC1Cc2cc(O)ccc2-c2cc3cc(O)c(O)cc3n21 (stereo unspecified) | 
 | 3.1 | CCCCC1Cc2cc(OC)ccc2-c2c(C#N)c3ccc(OC)cc3n21 (stereo unspecified) | 
 | 0.011 | CC[C@]1(O)C[C@@H]2CN(CCc3c([nH]c4ccccc34)[C@@](C(=O)OC)(c3cc4c(cc3OC)N(C)[C@H]3[C@@](O)(C(=O)OC)[C@H](OC(C)=O)[C@]5(CC)C=CCN6CC[C@]43[C@@H]65)C2)C1 [VINBLASTINE] | 
0.15 |  | CC/C(=C(\c1ccccc1)c1ccc(OCCN(C)C)cc1)c1ccccc1 [TAMOXIFEN] | 
0.65 | 0.2 | CCCCC1Cc2cc(O)ccc2-c2c(C=O)c3cc(O)ccc3n21 (stereo unspecified) | IC50 (Tubulin [3]): 19 µM
 | 7 | CCCCC1Cc2cc(OC)ccc2-c2c(CNCc3ccccc3)c3ccc(OC)cc3n21 (stereo unspecified) | 
 | 9 | CCCCC1Cc2cc(OC)ccc2-c2c(C=O)c3cc(OC)c(OC)cc3n21 (stereo unspecified) | 
 | > 10 | CCCCC1Cc2cc(OC)ccc2-c2c(/C=N/O)c3ccc(OC)cc3n21 (stereo unspecified) | 
2.5 | 2.8 | CCC1Cc2cc(O)ccc2-c2c(C=O)c3ccc(O)cc3n21 (stereo unspecified) | 
 | > 10 | CCCCC1Cc2cc(OC)ccc2-c2c(C=O)c3cc(OC)ccc3n21 (stereo unspecified) | 
 | 5.7 | CCCCC1Cc2cc(OC)ccc2-c2c(/C=N/Cc3ccccc3)c3ccc(OC)cc3n21 (stereo unspecified) | 
0.54 |  | CCCCC1Cc2cc(O)ccc2-c2c(C#N)c3ccc(O)cc3n21 (stereo unspecified) | IC50 (MDA-MB-231 [8]): 0.3 µM; IC50 (Tubulin [3]): 13 µM; inhibition [4]: 48%
0.29 | 0.3 | CCCC1Cc2cc(O)ccc2-c2c(C=O)c3ccc(O)cc3n21 (stereo unspecified) | 
